“Also recorded” adds a separate entry of the source. Values belong to the compound of their own block, whether it stands above or below them.
Columns and labels:
hGPR40 = hGPR40 (Homo sapiens, UniProt O14842); assay: Calcium flux assay; format: cell-based
[1] = tested on: nuclear hormone receptors, other G-protein-coupled receptors (GPCRs) and enzyme targets; assay: Broad range of assays: nuclear hormone receptors, other GPCRs and enzyme targets; conditions: data not shown
[2] = tested on: primary islets from WT mice; assay: Insulin secretion from isolated WT mouse islets; format: cell-based; conditions: 11.2 mmol/L glucose, 90 min
Outline: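 Islets came from 2-3-month-old male wild-type C57BL/6 mice and were purified on a Histopaque-1100 gradient. They were exposed to test compound, or linoleic acid as reference ligand, in 11.2 mmol/L glucose. Insulin secretion is expressed as fold over vehicle, analysed by ANOVA with Dunnett's comparison.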

[3] = tested on: primary islets from GPR40 KO mice; assay: Insulin secretion from isolated GPR40 KO mouse islets; format: cell-based; conditions: 11.2 mmol/L glucose, 90 min
Outline: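 Islets from 2–3-month-old male GPR40 KO mice were purified on a Histopaque-1100 gradient and cultured overnight in RPMI-1640 with 10% FBS and antibiotics. They were preincubated 30 min in EBSS with 0.1% BSA and 2.8 mmol/L glucose. Islets were then incubated 90 min with 2.8 or 11.2 mmol/L glucose plus rising test compound levels (6 batches of 4 islets per condition). Linoleic acid and GLP-1(7-36) amide served as controls. Insulin was measured by ECL, expressed as fold over vehicle, and compared by ANOVA with Dunnett's test.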

[4] = Compound exposure in lean mice; format: in vivo, mouse; conditions: single oral dose 10 mg/kg, over 8 h
Outline: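 Male ICR mice; single oral dose in 0.5% methylcellulose/0.25% Tween-80. EDTA-plasma collected by retro-orbital bleed at 0.5, 1, 2, 4 and 8 h post-dose. Total circulating test compound measured by LC-MS.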

normal ICR mice = assay: IPGTT in lean ICR mice; format: in vivo, mouse
Outline: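 Male ICR mice aged 9-10 weeks were fasted overnight (about 1600 to 0800) and randomized by fasting glucose and body weight. Test compound or vehicle (0.5% methylcellulose/0.25% Tween-80) was given orally 60 min before IP glucose. Serum was sampled at 0, 3, 6 and 15 min and assayed with a Mesoscale rat/mouse insulin kit.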

WT mice = assay: OGTT in WT mice; format: in vivo, mouse; conditions: oral 30 mg/kg, 60 min before OGTT, versus vehicle
Outline: (§1)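 Chow-fed male mice aged 2–3 months (WT, GPR40 KO or GPR120 KO) were fasted overnight from about 1600 and randomized at about 0800 by fasting glucose and body weight. Oral test compound 30 mg/kg or vehicle (0.5% methylcellulose, 0.25% Tween-80) was given 60 min before oral glucose 2 g/kg. Tail-blood glucose was read by glucometer at 0, 15, 30, 60 and 120 min, averaging two readings, and analysed by repeated-measures ANOVA.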

GPR40 KO mice = assay: OGTT in GPR40 KO mice; format: in vivo, mouse; conditions: oral 30 mg/kg, 60 min before OGTT, versus vehicle
Outline: as §1

[5] = tested on: diet-induced obese (DIO) mice; assay: Glycemic control in DIO mice; format: in vivo, mouse; conditions: oral 10 mg/kg once daily
Outline: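 Male DIO mice aged 5–6 months were acclimated for 2 weeks and randomized by body weight and fasting blood glucose. They received oral test compound at 10 mg/kg or vehicle (0.5% methylcellulose, 0.25% Tween-80) once daily for 15 days, dosed 60 min before oral glucose. OGTTs on days 1 and 15 sampled tail blood at 0, 15, 30, 60 and 120 min by glucometer, averaging two readings.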

STZ-treated DIO mice = assay: Glycemic control in STZ-treated DIO mice; format: in vivo, mouse; conditions: for glucose AUC during OGTTs on days 7 and 14: oral once daily, LY2881835 30 mg/kg, sitagliptin 3 mg/kg
Outline: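 Male DIO mice aged 5–6 months got IP streptozotocin 50 mg/kg twice in one week. Two weeks later, mice with 9 am glucose of 180–300 mg/dL were randomized by body weight and glucose. Dosing was oral, once daily for 16 days: test compound 30 mg/kg given 30 min and sitagliptin 3 mg/kg 60 min before OGTTs on days 1, 7 and 14. Glucose was sampled at 0–120 min and glucose AUC calculated; 7 per group, with age-matched non-STZ mice included.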

individuals with T2D = conditions: oral, 12 weeks, ref Araki et al. 2012, Burant et al. 2012; cited from earlier work
Zucker fa/fa rats = assay: Glycemic control in fatty Zucker fa/fa rats; format: in vivo, rat; conditions: oral once daily, LY2881835 1 mg/kg, rosiglitazone 3 mg/kg
Outline: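 Male Zucker fa/fa rats aged 2–3 months were acclimated for 2 weeks and randomized by body weight and glucose (n = 6/group). Test compound 1 mg/kg, rosiglitazone 3 mg/kg or vehicle was given orally once daily for 21 days. OGTTs on days 1 and 21 sampled blood at 0, 10, 20, 40 and 60 min, averaging two readings. Age-matched lean rats were included.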

hGPR40, sequence (O14842 whole entry): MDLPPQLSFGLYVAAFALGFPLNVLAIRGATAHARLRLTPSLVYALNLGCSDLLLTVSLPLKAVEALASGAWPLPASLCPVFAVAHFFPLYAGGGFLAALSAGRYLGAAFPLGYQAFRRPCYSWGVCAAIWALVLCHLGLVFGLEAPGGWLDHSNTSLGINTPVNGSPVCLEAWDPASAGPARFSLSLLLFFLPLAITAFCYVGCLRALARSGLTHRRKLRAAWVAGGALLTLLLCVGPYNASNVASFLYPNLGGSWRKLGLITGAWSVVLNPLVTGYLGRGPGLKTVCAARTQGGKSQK

EC50 (hGPR40): 164 ± 94 nM
signals in assay systems not expressing GPR40 [1]: No positive signals were detected
hypoglycemia [5]: no evidence of hypoglycemia was observed
Structure (SMILES): CC#C[C@@H](CC(=O)O)c1ccc(OCc2ccc(CN3CCC4(C=Cc5ccccc54)CC3)cc2)cc1 [LY2881835, (3S)‐3‐(4‐{[4‐(1′H‐spiro[indene‐1,4′‐piperidin]‐1′‐ylmethyl)benzyl]oxy}phenyl)hex‐4‐ynoic acid]
insulin secretion in WT primary islets [2]: statistically significant increase in insulin secretion
insulin secretion in GPR40 KO primary islets [3]: Enhanced insulin secretion was absent; also recorded: No insulin secretion
plasma concentration time course [4]: peaked and remained elevated at 15, 30, and 60 min followed by a slight decrease in levels throughout the 8 h study
insulin AUC during IPGTT (normal ICR mice; oral 10 mg/kg dose group, versus vehicle): statistically significant enhancement in insulin AUC
insulin secretion during IPGTT (normal ICR mice; oral 0.3, 1, 3 and 10 mg/kg, 60 min before IP glucose 2 g/kg): clear dose‐dependent enhancement in insulin secretion
glucose levels during OGTT (WT mice): significant glucose lowering
glucose levels during OGTT (GPR40 KO mice): had no effect on glucose levels
fasting glucose levels at time 0 of the OGTTs ([5]; 60 min after administration): significantly reduced
glucose levels during OGTTs ([5]; OGTTs on days 1 and 15): Significant reductions in glucose levels
blood glucose during OGTT after a single treatment (STZ-treated DIO mice; oral 30 mg/kg, day 1): lowered blood glucose
glucose AUC during OGTTs on days 7 and 14 (STZ-treated DIO mice): Results are similar

Structure (SMILES): Cc1cc(OCCCS(C)(=O)=O)cc(C)c1-c1cccc(COc2ccc3c(c2)OC[C@H]3CC(=O)O)c1 [TAK‐875]
HbA1c reduction (individuals with T2D): superior to historical data with DPPIV inhibitors and comparable with that of sulfonylureas

Structure (SMILES): CCCCC/C=C\C/C=C\CCCCCCCC(=O)O [linoleic acid, reference compound]
insulin secretion in GPR40 KO primary islets [3]: a reduction in insulin secretion was seen
insulin secretion in GPR40 KO primary islets ([3]; listed as LA): No insulin secretion

Structure (SMILES): CN(CCOc1ccc(CC2SC(=O)NC2=O)cc1)c1ccccn1 (stereo not shown) [rosiglitazone, Rosiglitazone]
blood glucose during OGTT on day 1 (Zucker fa/fa rats): no glucose lowering

Structure (SMILES): N[C@@H](CC(=O)N1CCn2c(nnc2C(F)(F)F)C1)Cc1cc(F)c(F)cc1F [sitagliptin, reference compound]
glucose AUC during OGTTs on days 7 and 14 (STZ-treated DIO mice): Results are similar
